From ChEMBL document CHEMBL3352243, “Ligand-based virtual screening identifies a family of selective cannabinoid receptor 2 agonists” (Bioorg Med Chem, 2015)

What was measured:
Cannabinoid receptor 2 [1] = molecular target: T1, Cannabinoid receptor 2 (Homo sapiens, UniProt P34972); assay: Agonist activity at human CB2R expressed in CHO cells assessed as reduction in forskolin-induced cAMP accumulation by beta-galactosidase based complementation immunoassay; assay type: functional, cell-based
Method in brief: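 hCB2R CHO-K1 cells plated overnight at 37 °C, 5% CO2; anti-cAMP antibody added, then compound (final 0.2% DMSO) with 20 μM forskolin for 30 min at 37 °C. Lysis/substrate 1 h, then EA detection reagent 3 h at room temperature; luminescence read and normalised to forskolin+solvent wells (100%). EC50 by 4-parameter nonlinear fit of pooled 3–4 independent experiments.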
Target sequence in this assay (P34972 whole entry): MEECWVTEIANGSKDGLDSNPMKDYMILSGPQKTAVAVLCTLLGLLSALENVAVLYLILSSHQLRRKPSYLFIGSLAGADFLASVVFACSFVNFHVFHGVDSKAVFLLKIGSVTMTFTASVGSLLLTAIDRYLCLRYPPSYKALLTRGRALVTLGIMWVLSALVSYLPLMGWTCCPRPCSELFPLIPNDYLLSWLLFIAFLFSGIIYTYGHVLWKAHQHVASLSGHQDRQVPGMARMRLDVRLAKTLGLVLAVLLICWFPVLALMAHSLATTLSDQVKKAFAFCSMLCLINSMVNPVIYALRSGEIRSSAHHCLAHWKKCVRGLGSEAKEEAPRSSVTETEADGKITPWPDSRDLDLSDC

Cannabinoid receptor 2 [2] = molecular target: T1, Cannabinoid receptor 2; assay: Displacement of [3H]WIN-55212-2 from human CB2R expressed in CHO cells; assay type: cell-based
Method in brief: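 Membranes from CHO cells expressing hCB2R incubated with test compound and tritiated WIN-55212 (0.8 nM), 2 h, 37 °C. Non-specific binding defined with 5 μM WIN-55212. Scintillation counting of bound ligand; Ki via Cheng–Prusoff with radioligand Kd; duplicate.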
Target sequence in this assay (P34972 whole entry): as above

Cannabinoid receptor 1 [3] = molecular target: T2, Cannabinoid receptor 1 (Homo sapiens, UniProt P21554); assay: Displacement of [3H]CP55940 from human CB1R expressed in CHO cells; assay type: cell-based
T2 sequence (P21554 whole entry): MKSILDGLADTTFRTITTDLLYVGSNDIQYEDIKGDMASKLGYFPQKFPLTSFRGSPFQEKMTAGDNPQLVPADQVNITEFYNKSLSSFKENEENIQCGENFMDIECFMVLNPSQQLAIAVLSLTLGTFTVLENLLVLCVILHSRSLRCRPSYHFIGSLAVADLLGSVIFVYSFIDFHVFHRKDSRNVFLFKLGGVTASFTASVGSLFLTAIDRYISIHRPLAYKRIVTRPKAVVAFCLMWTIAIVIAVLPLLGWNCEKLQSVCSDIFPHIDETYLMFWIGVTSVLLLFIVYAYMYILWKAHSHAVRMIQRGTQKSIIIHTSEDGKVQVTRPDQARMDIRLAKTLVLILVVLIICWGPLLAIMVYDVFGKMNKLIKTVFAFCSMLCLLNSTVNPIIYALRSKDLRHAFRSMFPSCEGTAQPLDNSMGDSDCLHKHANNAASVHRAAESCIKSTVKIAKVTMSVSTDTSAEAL
Method in brief: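 Membranes from CHO cells expressing hCB1R incubated with test compound and [3H]CP 55,940 (0.5 nM) for 2 h at 37 °C. Non-specific binding defined with 10 μM WIN-55212. Bound radioligand measured by scintillation counting. Ki from Cheng–Prusoff using radioligand Kd; run in duplicate.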

Liver = assay: Half life in mouse liver microsomes in presence of NADPH by LC-MS/MS method; assay type: ADME
Method in brief: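 Mouse liver microsomes incubated with compound at 37 °C with NADPH. Reactions stopped with methanol containing internal standard, centrifuged, supernatant analysed by LC–MS/MS.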

Cannabinoid receptor 1 [4] = molecular target: T2, Cannabinoid receptor 1; assay: Agonist activity at human CB1R expressed in CHO cells assessed as reduction in forskolin-induced cAMP accumulation by beta-galactosidase based complementation immunoassay; assay type: functional, cell-based
Method in brief: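 CHO-K1 cells expressing hCB1R, 15,000 per well, incubated overnight at 37 °C, 5% CO2, then given anti-cAMP antibody. Compounds were added with 20 μM forskolin (final DMSO 0.2%) for 30 min at 37 °C. Lysis/substrate step 1 h and EA detection 3 h, both at rt in the dark, then luminescence read.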

Cannabinoid receptor 2 [5] = molecular target: T1, Cannabinoid receptor 2; assay: Agonist activity at human CB2R expressed in CHO cells assessed as reduction in forskolin-induced cAMP accumulation at 3 uM by beta-galactosidase based complementation immunoassay; assay type: functional, cell-based; parameters: reference not given here
Method in brief: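 CHO-K1 cells expressing hCB2R, 15,000 per well, incubated overnight at 37 °C, 5% CO2, then anti-cAMP antibody added. Test agent at single concentration with 20 μM forskolin (0.2% DMSO final), 30 min at 37 °C. Lysis/substrate 1 h, then EA reagent 3 h, both at rt in the dark; luminescence read and expressed as % of forskolin+solvent control wells.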
Target sequence in this assay (P34972 whole entry): as the sequence (P34972 whole entry) above

Cannabinoid receptor 2 [6] = molecular target: T1, Cannabinoid receptor 2; assay: Agonist activity at human CB2R expressed in CHO cells assessed as reduction in forskolin-induced cAMP accumulation at 1 uM by beta-galactosidase based complementation immunoassay; parameters: reference not given here
Target sequence in this assay (P34972 whole entry, looked up): as the sequence (P34972 whole entry) above

N#Cc1ccccc1CSc1nnc2c3ccccc3n(C(=O)C3CCCC3)c2n1
EC50 (Cannabinoid receptor 2 [1]): 0.049 µM
Ki (Cannabinoid receptor 2 [2]): 0.32 µM
Ki (Cannabinoid receptor 1 [3]): > 60 µM

N#Cc1ccccc1C[S+]([O-])c1nnc2c(n1)[nH]c1ccccc12 (configuration not stated)
EC50 (Cannabinoid receptor 2 [1]): 3.55 µM

N#Cc1ccccc1CSc1nnc2c3ccccc3n(CC3CC3)c2n1
EC50 (Cannabinoid receptor 2 [1]): 0.144 µM
t1/2 (Liver): < 5 min

CN(C)c1ccc(C(=O)n2c3ccccc3c3nnc(SCc4ccccc4C#N)nc32)cc1
EC50 (Cannabinoid receptor 2 [1]): > 3 µM

CCOC(=O)c1ccccc1CSc1nnc2c(n1)[nH]c1ccccc12
EC50 (Cannabinoid receptor 2 [1]): > 3 µM

N#Cc1ccccc1CSc1nnc2c(n1)[nH]c1cccc(C3CC3)c12
EC50 (Cannabinoid receptor 2 [1]): 0.231 µM

O=[N+]([O-])c1ccccc1CSc1nnc2c(n1)[nH]c1ccccc12
EC50 (Cannabinoid receptor 2 [1]): 0.033 µM
EC50 (Cannabinoid receptor 1 [4]): > 30 µM
Ki (Cannabinoid receptor 2 [2]): 0.155 µM
Ki (Cannabinoid receptor 1 [3]): > 60 µM
t1/2 (Liver): 43 min

N#Cc1ccccc1CSc1nnc2c3ccccc3n(C(=O)c3ccc(OC(F)(F)F)cc3)c2n1
EC50 (Cannabinoid receptor 2 [1]): 0.073 µM
Ki (Cannabinoid receptor 2 [2]): 0.38 µM
Ki (Cannabinoid receptor 1 [3]): > 60 µM

N#Cc1ccccc1CSc1nnc2c3ccccc3n(C(=O)c3ccc(F)cc3)c2n1
EC50 (Cannabinoid receptor 2 [1]): 0.057 µM

Fc1ccc(CSc2nnc3c(n2)[nH]c2ccccc23)cc1
EC50 (Cannabinoid receptor 2 [1]): > 3 µM

N#Cc1ccccc1CSc1nnc2c(n1)[nH]c1cccc(Br)c12
EC50 (Cannabinoid receptor 2 [1]): 0.039 µM
EC50 (Cannabinoid receptor 1 [4]): 20 µM
Ki (Cannabinoid receptor 2 [2]): 0.0225 µM
Ki (Cannabinoid receptor 1 [3]): 3.2 µM
t1/2 (Liver): 5 min

c1ccc2c(c1)[nH]c1nc(SCC3CCCCC3)nnc12
EC50 (Cannabinoid receptor 2 [1]): > 3 µM

CCCCn1c2ccccc2c2nnc(SCc3ccccc3C#N)nc21
EC50 (Cannabinoid receptor 2 [1]): 0.106 µM
t1/2 (Liver): < 5 min

N#Cc1ccccc1CSc1nnc2c3ccccc3n(C(=O)OCc3ccccc3)c2n1
EC50 (Cannabinoid receptor 2 [1]): > 3 µM

FC(F)(F)c1ccccc1CSc1nnc2c(n1)[nH]c1ccccc12
EC50 (Cannabinoid receptor 2 [1]): > 3 µM

Cn1c2ccccc2c2nnc(SCc3ccccc3C#N)nc21
EC50 (Cannabinoid receptor 2 [1]): > 3 µM

Fc1cccc(F)c1CSc1nnc2c(n1)[nH]c1ccccc12
EC50 (Cannabinoid receptor 2 [1]): > 3 µM

N#Cc1ccccc1CSc1nnc2c3ccccc3n(S(=O)(=O)c3ccccc3)c2n1
EC50 (Cannabinoid receptor 2 [1]): 0.076 µM
t1/2 (Liver): < 5 min

CCCCCCSC1=C(C#N)C(c2ccc(F)cc2)NC(=O)N1 (configuration not stated)
Activity (Cannabinoid receptor 2 [5]): 114%
Activity (Cannabinoid receptor 2 [6]): 121%

C=CCn1c(SCCCC)nc2sc3c(c2c1=O)CC(C)(C)OC3
Activity (Cannabinoid receptor 2 [5]): 36.7%
Activity (Cannabinoid receptor 2 [6]): 76.3%

CCCCCSc1nnc2c3ccccc3n(C)c2n1
Activity (Cannabinoid receptor 2 [5]): 110%
Activity (Cannabinoid receptor 2 [6]): 129%

CCCCCCSC1=C(C#N)C(c2cccc(Cl)c2)NC(=O)N1 (configuration not stated)
Activity (Cannabinoid receptor 2 [5]): 117%
Activity (Cannabinoid receptor 2 [6]): 105%

CCC1(C)Cc2c(sc3nc(SCCC(C)C)nc(N)c23)CO1 (configuration not stated)
Activity (Cannabinoid receptor 2 [5]): 98.4%
Activity (Cannabinoid receptor 2 [6]): 111%

CCCCCSc1nnc2c(n1)[nH]c1ccccc12
Activity (Cannabinoid receptor 2 [5]): 73.1%
Activity (Cannabinoid receptor 2 [6]): 86.2%

CCCCCCSc1nnc2c(n1)[nH]c1ccccc12
Activity (Cannabinoid receptor 2 [5]): 76%
Activity (Cannabinoid receptor 2 [6]): 102%

Fc1ccccc1CSc1nnc2c(n1)[nH]c1ccccc12
EC50 (Cannabinoid receptor 2 [1]): > 3 µM

CCn1c2ccccc2c2nnc(SCc3ccccc3C#N)nc21
EC50 (Cannabinoid receptor 2 [1]): 0.674 µM

CC(=O)n1c2ccccc2c2nnc(SCc3ccccc3C#N)nc21
EC50 (Cannabinoid receptor 2 [1]): > 3 µM

Clc1ccccc1CSc1nnc2c(n1)[nH]c1ccccc12
EC50 (Cannabinoid receptor 2 [1]): > 3 µM

N#Cc1ccccc1CSc1nnc2c(n1)[nH]c1c(Br)cccc12
EC50 (Cannabinoid receptor 2 [1]): > 3 µM

CCCCCCSC1=C(C#N)C(c2ccccc2Cl)NC(=O)N1 (configuration not stated)
Activity (Cannabinoid receptor 2 [5]): 119%
Activity (Cannabinoid receptor 2 [6]): 98.2%

N#Cc1ccccc1CSc1nnc2c(n1)[nH]c1ccc(Br)cc12
EC50 (Cannabinoid receptor 2 [1]): > 3 µM

N#Cc1ccccc1CSc1nnc2c3ccccc3n(C(=O)c3ccco3)c2n1
EC50 (Cannabinoid receptor 2 [1]): 0.046 µM
Ki (Cannabinoid receptor 2 [2]): 0.49 µM
Ki (Cannabinoid receptor 1 [3]): > 10 µM

COc1ccc(C(=O)n2c3ccccc3c3nnc(SCc4ccccc4C#N)nc32)cc1OC
EC50 (Cannabinoid receptor 2 [1]): 0.16 µM

N#Cc1ccccc1CSc1nnc2c3ccccc3n(C(=O)c3cccc(C(F)(F)F)c3)c2n1
EC50 (Cannabinoid receptor 2 [1]): 0.027 µM

Clc1ccc(CSc2nnc3c(n2)[nH]c2ccccc23)cc1
EC50 (Cannabinoid receptor 2 [1]): > 3 µM

Fc1ccccc1CSc1nnc2c3ccccc3n(Cc3ccccc3)c2n1
EC50 (Cannabinoid receptor 2 [1]): 0.85 µM
Ki (Cannabinoid receptor 2 [2]): 0.215 µM
Ki (Cannabinoid receptor 1 [3]): 0.275 µM

O=C(O)c1ccccc1CSc1nnc2c(n1)[nH]c1ccccc12
EC50 (Cannabinoid receptor 2 [1]): 2.19 µM

CCCCCCCC1C(=O)NC(=S)N(c2ccccc2)C1=O (configuration not stated)
Activity (Cannabinoid receptor 2 [5]): 98.1%
Activity (Cannabinoid receptor 2 [6]): 111%

CSc1nnc2c(n1)[nH]c1ccccc12
EC50 (Cannabinoid receptor 2 [1]): > 3 µM

N#Cc1ccccc1CSc1nnc2c3ccccc3n(CC3CCCCC3)c2n1
EC50 (Cannabinoid receptor 2 [1]): 0.27 µM
t1/2 (Liver): < 5 min

CC(C)CCSc1nc(N)c2c3c(sc2n1)COC(C)(C)C3
Activity (Cannabinoid receptor 2 [5]): 85.3%
Activity (Cannabinoid receptor 2 [6]): 76.7%

FC(F)(F)Oc1ccccc1CSc1nnc2c(n1)[nH]c1ccccc12
EC50 (Cannabinoid receptor 2 [1]): > 3 µM

N#Cc1ccccc1CSc1nnc2c3ccccc3n(S(=O)(=O)c3ccccc3[N+](=O)[O-])c2n1
EC50 (Cannabinoid receptor 2 [1]): > 3 µM

N#Cc1ccccc1CSc1nnc2c3ccccc3n(Cc3ccccc3[N+](=O)[O-])c2n1
EC50 (Cannabinoid receptor 2 [1]): 0.053 µM
EC50 (Cannabinoid receptor 1 [4]): > 30 µM
Ki (Cannabinoid receptor 2 [2]): 0.29 µM
Ki (Cannabinoid receptor 1 [3]): > 60 µM

CCCCSc1nnc(-c2ccccc2N)c(O)n1
Activity (Cannabinoid receptor 2 [5]): 61.6%
Activity (Cannabinoid receptor 2 [6]): 93.5%

CCCCCCSC1=C(C#N)C(c2cccc([N+](=O)[O-])c2)NC(=O)N1 (configuration not stated)
Activity (Cannabinoid receptor 2 [5]): 39.9%
Activity (Cannabinoid receptor 2 [6]): 63.2%

O=[N+]([O-])c1ccc(CSc2nnc3c(n2)[nH]c2ccccc23)cc1
EC50 (Cannabinoid receptor 2 [1]): 0.617 µM

Clc1cccc(CSc2nnc3c(n2)[nH]c2ccccc23)c1
EC50 (Cannabinoid receptor 2 [1]): > 3 µM

Cc1ccccc1-c1cccc2[nH]c3nc(SCc4ccccc4C#N)nnc3c12
EC50 (Cannabinoid receptor 2 [1]): 4.3 µM

N#Cc1cccc(CSc2nnc3c(n2)[nH]c2ccccc23)c1
EC50 (Cannabinoid receptor 2 [1]): 6.45 µM
EC50 (Cannabinoid receptor 1 [4]): > 30 µM

c1ccc(CSc2nnc3c(n2)[nH]c2ccccc23)cc1
EC50 (Cannabinoid receptor 2 [1]): 10 µM
EC50 (Cannabinoid receptor 1 [4]): > 30 µM

N#Cc1ccccc1CSc1nnc2c3ccccc3n(C(=O)c3ccc(F)cc3C(F)(F)F)c2n1
EC50 (Cannabinoid receptor 2 [1]): > 3 µM

CCCCCCSC1=C(C#N)C(c2ccc(Cl)cc2)NC(=O)N1 (configuration not stated)
Activity (Cannabinoid receptor 2 [5]): 138%
Activity (Cannabinoid receptor 2 [6]): 108%

O=[N+]([O-])c1ccccc1CSc1nnc2c(n1)[nH]c1cccc(Br)c12
EC50 (Cannabinoid receptor 2 [1]): 0.037 µM

O=C(c1ccccc1)n1c2ccccc2c2nnc(SCc3ccccc3[N+](=O)[O-])nc21
EC50 (Cannabinoid receptor 2 [1]): 0.075 µM
Ki (Cannabinoid receptor 2 [2]): 0.235 µM
Ki (Cannabinoid receptor 1 [3]): > 60 µM

N#Cc1ccccc1CSc1nnc2c3ccccc3n(C(=O)C3CCCCC3)c2n1
EC50 (Cannabinoid receptor 2 [1]): 0.032 µM
Ki (Cannabinoid receptor 2 [2]): 0.03 µM
Ki (Cannabinoid receptor 1 [3]): > 60 µM

N#Cc1ccccc1CSc1nnc2c(n1)[nH]c1cccc(-c3ccsc3)c12
EC50 (Cannabinoid receptor 2 [1]): 1.76 µM

Cc1ccc(-c2cccc3[nH]c4nc(SCc5ccccc5C#N)nnc4c23)cc1
EC50 (Cannabinoid receptor 2 [1]): > 3 µM

N#Cc1ccccc1CSc1nnc2c(n1)[nH]c1cc(Br)ccc12
EC50 (Cannabinoid receptor 2 [1]): > 3 µM

CCCCSc1nnc2c(n1)OC(CC)Nc1ccccc1-2 (configuration not stated)
Activity (Cannabinoid receptor 2 [5]): 44.3%
Activity (Cannabinoid receptor 2 [6]): 47.8%

Cc1ccc(S(=O)(=O)n2c3ccccc3c3nnc(SCc4ccccc4C#N)nc32)cc1
EC50 (Cannabinoid receptor 2 [1]): > 3 µM

N#Cc1ccccc1CSc1nnc2c3ccccc3n(C(=O)C3CC3)c2n1
EC50 (Cannabinoid receptor 2 [1]): 0.181 µM
t1/2 (Liver): < 5 min
